Activity calls are given as the source filed them. The rule behind the calls is not given here.
Columns and labels:
Type in all cases: functional
Leishmania donovani [1] = experiment: Antileishmanial activity against Leishmania donovani MHOM/IN/80/DD8 amastigote forms harboring luciferase gene infected in mouse J774 cells at 25 uM after 72 hrs by Steady-Glo reagent based luminescence assay relative to control; details: for inhibition of growth at 25 µM: MHOM/IN/80/DD8, J774, 72 h, read-out: GI
In short: (§1)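 Stationary-phase luciferase-expressing Dd8 promastigotes infected into J774 macrophages (4×10^4/mL seeded, 24 h, 37 °C, 5% CO2) at 1:8 macrophage:parasite for 24 h. Non-internalised parasites washed off. Compounds added at 50 and 25 µM in RPMI/10% FBS for 72 h. Lysis with Steady-Glo luciferin reagent plus PBS, luminescence read. Inhibition relative to untreated infected controls.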

Leishmania donovani [2] = experiment: Antileishmanial activity against Leishmania donovani MHOM/IN/80/DD8 amastigote forms harboring luciferase gene infected in mouse J774 cells at 50 uM after 72 hrs by Steady-Glo reagent based luminescence assay relative to control; details: for inhibition of growth at 50 µM: MHOM/IN/80/DD8, J774, 72 h, read-out: GI; in short: as §1
Leishmania donovani [3] = experiment: Antileishmanial activity against Leishmania donovani MHOM/IN/80/DD8 promastigote forms harboring luciferase gene at 50 uM after 72 hrs by Steady-Glo reagent based luminescence assay relative to control; details: MHOM/IN/80/DD8, 72 h, read-out: GI
In short: (§2)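 Exponential-phase Dd8-Luc promastigotes at 1×10^6/mL in M199 with 10% FBS, 24 °C, given 50 and 25 µM for 72 h. Vehicle 0.1% DMSO. Steady-Glo added 1:1, luminescence (RLU) read. IC50 from four-parameter Hill regression, derived only where inhibition exceeded 90%. Means of at least three independent experiments.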

Leishmania donovani [4] = experiment: Antileishmanial activity against Leishmania donovani MHOM/IN/80/DD8 promastigote forms harboring luciferase gene at 25 uM after 72 hrs by Steady-Glo reagent based luminescence assay relative to control; details: MHOM/IN/80/DD8, 72 h, read-out: GI; in short: as §2

| SMILES | growth inhibition (GI) (Leishmania donovani [1]) | growth inhibition (GI) (Leishmania donovani [2]) | inhibition of growth at 50 µM (Leishmania donovani [3]) [%] | inhibition of growth at 25 µM (Leishmania donovani [4]) [%] | inhibition of growth at 25 µM (Leishmania donovani [1]) [%] | inhibition of growth at 50 µM (Leishmania donovani [2]) [%] |
| --- | --- | --- | --- | --- | --- | --- |
| COc1ccc(OC)c(-c2c3c(nc4c2c(-c2c[nH]c5ccccc25)nn4-c2ccc(F)cc2)-c2ccccc2C3=O)c1 | inactive | inactive | 58.3 | 49.8 |  |  |
| COc1ccc(-c2c3c(nc4c2c(-c2c[nH]c5ccccc25)nn4-c2ccc(Cl)c(Cl)c2)CCC3=O)cc1OC |  |  | 81.1 | 52.4 | 20.8 | 34.3 |
| CC1(C)CC(=O)c2c(nc3c(c(-c4c[nH]c5ccccc45)nn3-c3ccc(Cl)cc3)c2-c2ccc(Cl)cc2Cl)C1 | inactive | inactive | 40.6 | 35.7 |  |  |
| COc1cc(-c2c3c(nc4c2c(-c2c[nH]c5ccccc25)nn4-c2ccc(Cl)cc2)CC(C)(C)CC3=O)cc(OC)c1OC | inactive | inactive | 68.6 | 59.1 |  |  |
| O=C1C2=C(Nc3c(c(-c4c[nH]c5ccccc45)nn3-c3ccc(Cl)cc3)C2c2ccc(Cl)cc2)c2ccccc21 (stereo not given) | inactive | inactive | 62.4 | 49.1 |  |  |
| COc1ccc(OC)c(-c2c3c(nc4c2c(-c2c[nH]c5ccccc25)nn4-c2ccc(Cl)cc2)CC(C)(C)CC3=O)c1 | inactive | inactive | 69.6 | 50.7 |  |  |
| COc1ccc(-c2c3c(nc4c2c(-c2c[nH]c5ccccc25)nn4-c2ccc(Cl)cc2)CC(C)(C)CC3=O)c(OC)c1OC | inactive | inactive | 54.3 | 40.2 |  |  |
| COc1ccc(OC)c(-c2c3c(nc4c2c(-c2c[nH]c5ccccc25)nn4-c2ccc(Cl)cc2)-c2ccccc2C3=O)c1 | inactive | inactive | 53.6 | 44.6 |  |  |
| COc1ccc(OC)c(-c2c3c(nc4c2c(-c2c[nH]c5ccccc25)nn4-c2ccc(Cl)c(Cl)c2)CC(C)(C)CC3=O)c1 |  |  | 51.8 | 41.3 | 24.6 | 41.3 |
| COc1ccc(-c2c3c(nc4c2c(-c2c[nH]c5ccccc25)nn4-c2ccc(Cl)cc2)-c2ccccc2C3=O)cc1 | inactive | inactive | 33.4 | 27.5 |  |  |
| COc1ccc(OC)c(-c2c3c(nc4c2c(-c2c[nH]c5ccccc25)nn4-c2ccc(Cl)cc2)CCC3=O)c1 | inactive | inactive | 67.2 | 61.2 |  |  |
| COc1cc(C2C3=C(CCC3=O)Nc3c2c(-c2c[nH]c4ccccc24)nn3-c2ccc(F)cc2)cc(OC)c1O (stereo not given) | inactive | inactive | 66.9 | 56.5 |  |  |
| CC1(C)CC(=O)c2c(nc3c(c(-c4c[nH]c5ccccc45)nn3-c3ccc(F)cc3)c2-c2ccc(Cl)cc2Cl)C1 | inactive | inactive | 48.4 | 44.6 |  |  |
| COc1cc(C2C3=C(CCC3=O)Nc3c2c(-c2c[nH]c4ccccc24)nn3-c2ccc(Cl)cc2)cc(OC)c1O (stereo not given) |  |  | 89.6 | 79.1 | 25.2 | 30.7 |
| COc1ccc(C2C3=C(CC(C)(C)CC3=O)Nc3c2c(-c2c[nH]c4ccccc24)nn3-c2ccc(Cl)c(Cl)c2)cc1OC (stereo not given) | inactive | inactive | 59.5 | 52.3 |  |  |
